Results taken from ChEMBL document CHEMBL3244256 (J Med Chem, 1979).

What was measured:
Mus musculus [1] = test: Antiradiation activity in ip dosed whole-body gamma-irradiated mouse assessed as increase in mouse survival rate compound administered 30 mins prior irradiation; assay type: functional; conditions: light or radiation study, read-out: MED
Outline: (§1)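 Mice were dosed ip or po with compound in water, or in physiological saline containing 0.3% methylcellulose and 0.1% Tween 80, usually at pH 5–7. Dosing came 15, 30 or 60 min before whole-body ¹³⁷Cs γ irradiation (141.5 rd/min; 849 rd for most compounds). The dose reported is the lowest giving the highest survival rate. Read-out was % survival at 30 days.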

[2] = Toxicity ip dosed whole-body gamma-irradiated mouse compound administered 30 mins prior irradiation; assay type: organism-based; conditions: in vivo
Mus musculus [3] = test: Antiradiation activity in ip dosed whole-body gamma-irradiated mouse assessed as mouse survival compound administered 30 mins prior irradiation measured after 30 days relative to control; assay type: functional; outline: as §1
Mus musculus [4] = test: Protective index, ratio of LD50 for mouse to ED50 for antiradiation activity in ip dosed whole-body gamma-irradiated mouse
Outline: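 After ip dosing and whole-body ¹³⁷Cs γ irradiation (141.5 rd/min), ED50 (dose for 50% survival) was estimated from log dose-probit survival plots. Protective index was approximated as approx LD50 (mg/kg) × 1.5 / ED50 (mg/kg).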

[5] = Toxicity po dosed whole-body gamma-irradiated mouse compound administered 30 mins prior irradiation; assay type: organism-based; conditions: in vivo
Mus musculus [6] = test: Antiradiation activity in ip dosed whole-body gamma-irradiated mouse assessed as increase in mouse survival rate compound administered 15 mins prior irradiation; assay type: functional; conditions: light or radiation study; outline: as §1
[7] = Toxicity ip dosed whole-body gamma-irradiated mouse compound administered 15 mins prior irradiation; assay type: organism-based; conditions: in vivo
Mus musculus [8] = test: Antiradiation activity in po dosed whole-body gamma-irradiated mouse assessed as increase in mouse survival rate compound administered 30 mins prior irradiation; assay type: functional; conditions: light or radiation study, read-out: MED; outline: as §1
Mus musculus [9] = test: Antiradiation activity in ip dosed whole-body gamma-irradiated mouse assessed as mouse survival compound administered 15 mins prior irradiation measured after 30 days relative to control; assay type: functional; outline: as §1
Mus musculus [10] = test: Antiradiation activity in po dosed whole-body gamma-irradiated mouse assessed as mouse survival compound administered 30 mins prior irradiation measured after 30 days relative to control; assay type: functional; outline: as §1

**Q.** With Br.NCC(N)CS (stereo unspecified) as the compound, how does the minimal effective dose (Mus musculus [1]) read?
**A.** 200 mg/kg

**Q.** What about the LD50 at 0.5 h [2] of the same compound?
**A.** 800 mg/kg

**Q.** What about the Survival (Mus musculus [3]) of the same compound?
**A.** 20%

**Q.** For Cl.NCCCC[C@H](N)CS, which PI (Mus musculus [4]) is on record?
**A.** 13

**Q.** And the LD50 at 0.5 h [5]?
**A.** 450 mg/kg

**Q.** What about the ED50 (Mus musculus [6]) of the same compound?
**A.** 10 mg/kg

**Q.** What about the minimal effective dose (Mus musculus [6]; read-out: MED) of the same compound?
**A.** 25 mg/kg

**Q.** What about the LD50 at 0.25 h [7] of the same compound?
**A.** 88 mg/kg

**Q.** And the minimal effective dose (Mus musculus [8])?
**A.** 75 mg/kg

**Q.** And the Survival (Mus musculus [9])?
**A.** 80%

**Q.** What about the Survival (Mus musculus [10]) of the same compound?
**A.** 50%
